Assay outcomes deposited in PubChem BioAssay by The Scripps Research Institute Molecular Screening Center.
ABHD4 inh: inhibitors of mouse ABHD4; hit rate 0.54% among 370,000; inhibition, % at 8.92 µM; purified mABHD4, FP-Rh probe fluorescence polarization; AID 720543;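 active = inhibition exceeding the mean over every tested compound plus 3 SD, cut at about 30% in these data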;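 note: 0% = plate median of compound wells and 100% = S159A mutant with DMSO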
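assay system = mABHD4 protein | compound dosing = single nominal dose of 8.92 µM, 0.89% DMSO final | read-out basis = percent inhibition of probe binding, normalized to plate controls | schedule = Enzyme–compound pre-incubation 45 min, then probe 60 min, both 25 °C | detection = fluorescence polarization, excitation 525 nm, emission 598 nm, BODIPY TMR filters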
TCR CD3 inh: blocks the human TCR-CD3 interaction; TAMRA-labeled TCR probe fluorescence, biochemical; inhibition, % at 9.4 µM; hit rate 0.37% among 360,000; in the data active = inhibition above about 19%;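 note: recombinant mutant TCR 2C K166C tagged with TAMRA read by polarization; 0% = receptor in buffer alone and 100% = receptor with positive control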
PRMT1 inh: PRMT1 (human) inhibition, primary screen; Q99873; recombinant PRMT1, activity-based probe fluorescence polarization; inhibition, % at 2.79 µM; hit rate 1.3% among 370,000; AID 652257;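 active = inhibition above about 21% made by adding two undisclosed values, limit read from the data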
Target sequence (Q99873 whole entry, looked up): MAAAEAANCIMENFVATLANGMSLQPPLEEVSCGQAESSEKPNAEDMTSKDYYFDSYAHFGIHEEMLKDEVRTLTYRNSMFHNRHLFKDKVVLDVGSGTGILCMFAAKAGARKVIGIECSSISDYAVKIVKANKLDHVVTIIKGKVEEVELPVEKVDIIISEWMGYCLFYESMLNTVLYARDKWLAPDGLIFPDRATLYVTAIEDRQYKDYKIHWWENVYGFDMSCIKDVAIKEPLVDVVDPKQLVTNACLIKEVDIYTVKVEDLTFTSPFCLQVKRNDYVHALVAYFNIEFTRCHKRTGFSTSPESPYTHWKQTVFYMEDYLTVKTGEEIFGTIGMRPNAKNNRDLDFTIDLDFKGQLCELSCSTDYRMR
rCAG RNA binder: molecules binding r(CAG) RNA repeats | AID 651821 | r(CAG) RNA repeat, TO-PRO-1 dye displacement fluorescence | hit rate 1.3% among 370,000 | inhibition, % at 3 µM;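 active = inhibition above the plate cutoff, the mean of all test compounds on that plate plus 3 SD, cut at about 35% in these data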;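 note: 0% = DMSO alone and 100% = 100 µM mitoxantrone as full dye displacement; higher means more dye released from RNA so lower well fluorescence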
SIAE primary: inhibitors of human sialic acid acetylesterase SIAE; Q9HAT2; SIAE FP-Rh probe binding, fluorescence polarization; inhibition, % at 9.66 µM; hit rate 0.69% among 370,000;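 active = inhibition above a cutoff: mean of compounds within the control limits plus 3 SD of those, cut at about 17% in these data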;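 note: 0% = plate median of compound wells and 100% = probe without SIAE protein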
* marks the source's active call; other numbers are inactive results; . = not tested or not shown. Compounds with a hit are over-represented: about 3.3% of the library has one in this group of screens.

SMILES	ABHD4 inh	TCR CD3 inh	PRMT1 inh	rCAG RNA binder	SIAE primary
CCOC(=O)Cn1c(=NC(=O)C2COc3ccccc3O2)sc2cc(S(N)(=O)=O)ccc21 (stereo unspecified)	-1	1	2	18	4
C/C(CC(=O)N1CCN(C=O)CC1)=N\NC(=O)c1ccc([N+](=O)[O-])cc1	5	5	4	2	10
COC(=O)[C@@]1(Cc2ccc(F)cc2)[C@H]2c3cc(C(=O)N4CCCC4)n(Cc4ccc(C(F)(F)F)nc4)c3C[C@H]2CN1C(=O)c1ccccc1	-8	3	0	1	17*
Cc1onc(-c2ccccc2Cl)c1C(=O)Nc1nnc(-c2ccc(Br)cc2)s1	-56	2	0	46*	-5
O=C1/C(=C/c2ccc(F)cc2)CCC1C1CCCC1 (stereo unspecified)	8	-9	1	-2	3
O=C(NCCO)c1ccc2nc(-c3ccco3)c(-c3ccco3)nc2c1	42*	26*	65*	54*	20*
O=C(CSc1nc2ccccc2c(=O)[nH]1)Nc1ccc(S(=O)(=O)N2CCCC2)cc1	-19	4	23*	29	-12
Cc1cccc(C)c1NC(=O)C(c1ccc(-c2ccccc2)cc1)n1c(=O)c(-c2ccco2)nc2ccccc21 (stereo unspecified)	-20	-12	11	41*	-27
CCOC(=O)C1=C(CSc2nc(CC)c(C)cc2C#N)OC(N)=C(C#N)C1c1ccc(OC)cc1 (stereo unspecified)	-25	-11	21*	1	0
COc1cc(C(Nc2ccc3c(c2)OCO3)C(=O)NC2CCCCC2)cc(OC)c1OC (stereo unspecified)	4	-1	25*	-2	6
O=C(CN1C(=O)N/C(=C\c2ccccc2OCc2ccc(C(=O)O)cc2)C1=O)Nc1ccccc1F	-33	-6	3	47*	-16
CCOC(=O)CCCCCC(=O)Nc1ccc2c(c1)C(=O)N([C@@H](C)CO)C[C@@H](C)[C@H](CN(C)C(=O)Nc1ccccc1)OCCCC[C@H](C)O2	-14	-5	-1	6	4
CCc1nc2ccc(C(=O)NCc3cccs3)cn2c1N(CC)CCOC	0	0	-3	-1	3
O=C(Nc1ccc(Nc2cccnc2)cc1)c1c[nH]c2ccccc12	42*	0	8	11	13
O=C(O)c1cc(O)c2c(c1)C(=O)c1cccc(O)c1C2=O	98*	11	32*	13	12
O=c1c2ccccc2sn1-c1ccccc1	3	-9	95*	-2	4
COc1ccc(-c2c(C(F)(F)F)[nH]n3c(=O)cc(-c4ccccc4)nc23)cc1	-20	0	-8	38*	5
O=C(O)COc1ccccc1/C=C1\SC(=S)N(/N=C/c2ccccc2O)C1=O	8	-2	23*	11	1
CCc1ccc2[nH]c(=O)c(CN(Cc3ccccc3OC)Cc3nnnn3Cc3ccco3)cc2c1	-23	5	23*	11	-10
CC(C)N1CCc2c(sc(NC(=S)NC(=O)c3ccccc3)c2C#N)C1	2	-3	28*	2	-5
COC(=O)[C@@]1(Cc2ccc(F)cc2)[C@H]2c3cc(C(=O)N4CCCC4)n(Cc4ccc(C)o4)c3C[C@H]2CN1C(=O)c1ccccc1	2	-9	24*	11	2
CCc1cccc2cc3c(N)c(C(=O)Nc4ccc(S(=O)(=O)N5CCCC5)cc4)sc3nc12	7	-7	20	9	27*
CC(C)C[C@H]1COc2cccc(F)c2S(=O)(=O)N1Cc1cn(Cc2ccc(Cl)cc2)nn1	-18	.	-1	3	-3
CCn1c(=S)[nH]c2scc(-c3cccs3)c2c1=O	-14	0	23*	7	5
COc1ccc(/C=C2\SC(=S)N(CC(=O)OCC(=O)Nc3ccc(C)cc3Cl)C2=O)cc1	-3	-8	21*	12	-6
SMILES	ABHD4 inh	TCR CD3 inh	PRMT1 inh	rCAG RNA binder	SIAE primary
COc1cccc(/C=N/NC(=O)N/N=C/c2cccc(OC)c2O)c1O	14	5	1	5	14
CCOC(=O)c1nn(-c2ccccc2C)c(=O)c2c(N)scc12	0	-9	25*	0	1
COc1ccc(Cn2c(C)nc3c(c2=O)c2nc4ccccc4nc2n3Cc2ccco2)cc1	-6	-2	40*	13	-31
c1coc(-c2nc3ccccc3nc2-c2ccco2)c1	62*	34*	42*	52*	25*
COc1cc(OC)cc(-c2nnc(SCc3ccc(C(=O)O)cc3)o2)c1	-18	-6	22*	14	-8
O=C1CC(SCc2nc3ccccc3[nH]2)C(=O)N1c1ccc(F)cc1 (stereo unspecified)	6	0	14	4	-1
O=S1(=O)CC2c3ccccc3CN2CN1C1CCCC1 (stereo unspecified)	-42	.	1	7	-1
Cc1cccc(N2C(N)=C(C#N)C(C#N)(C#N)C2c2ccccc2)c1 (stereo unspecified)	5	5	1	5	0
CC(=O)OCC1=C(C(=O)O)N2C(=O)C(NC(=O)CCn3nc(C)c(Cl)c3C)C2SC1 (stereo unspecified)	0	2	24*	-1	-5
O=c1c2cc(C(F)(F)F)ccc2sn1-c1ccccc1	8	8	71*	2	3
CCC1C(=O)N=C(SCC(=O)Nc2cccc3ccccc23)NC1=O (stereo unspecified)	2	4	18	7	0
Cc1ccc(-n2c(SCC(=O)Nc3ccc4c5c(cccc35)CC4)nc(O)cc2=O)cc1	-3	3	1	27	-4
CC(C)(C)n1nnnc1CN(Cc1ccco1)Cc1cc2cc3c(cc2[nH]c1=O)OCO3	8	0	24*	5	1
Cc1ccc(C(=O)c2coc3cc([N+](=O)[O-])c(O)c([N+](=O)[O-])c23)cc1	17	0	26*	18	14
Cc1ccccc1-c1csc(C(C)(O)c2cccnc2)n1 (stereo unspecified)	3	4	-1	2	-3
O=C(/C=C\c1ccco1)c1ccc(NC(=O)c2ccco2)cc1	-8	3	19	22	-11
CC(C)CC(=O)N1CCC(C(=O)NCC2COc3ccccc3O2)CC1 (stereo unspecified)	2	.	2	-2	6
CCC1=NN2C(=N)/C(=C\c3ccc(OCCOc4ccccc4)c(OC)c3)C(=O)N=C2S1	5	4	-2	8	-4
COCCN=C1NC(=O)C(CC(=O)Nc2cccc(Cl)c2C)S1 (stereo unspecified)	-7	-4	24*	5	0
COc1ccc(N(CC(C)C)S(=O)(=O)c2nnc(NC(=O)c3ccco3)s2)cc1	-13	8	2	76*	-18
Clc1ccc(-c2nnc3n2N=C(c2ccc(-c4ccccc4)cc2)CS3)cc1	-5	.	0	4	-4
COc1ccc(C2NC(=S)NC3=C2CCCC3=C2SCCS2)cc1 (stereo unspecified)	-12	-6	8	16	-31
Cc1ccc(C(=O)Nc2nnc(CC(=O)N/N=C/c3ccncc3)s2)cc1	-12	11	-1	14	-12
COc1cc([N+](=O)[O-])cc(/C=N\NC(=O)C2COc3ccccc3O2)c1O (stereo unspecified)	17	6	-2	24	4
O=[N+]([O-])c1cccc(C2CC(c3ccccc3)=NN2c2ccccc2)c1 (stereo unspecified)	-1	-2	4	4	-1
CCOC(=O)[C@]12CCCC=C1N(CCCOC)C(=O)[C@@H]2CC(=O)N1CCCC1	-3	.	-2	-2	-3
CCCCCCCCC(c1nc2cc(C)c(C)cc2[nH]1)n1c(=O)c(-c2ccccc2Br)nc2ccccc21 (stereo unspecified)	8	-3	4	3	5
CN(C)CCCn1c(SCC(=O)N2CC(=O)Nc3ccccc32)nc2ccccc2c1=O	-1	-5	21*	-3	-4
